Usually Ki stands for the equilibrium dissociation constant of an inhibitor or competing ligand from its target. A high value points to a looser hold on the target. What is called IC50 is the point on the concentration scale where inhibition reaches its midpoint.

In assay [1] the target is T1, Sodium-dependent dopamine transporter (Rattus norvegicus, UniProt P23977). Nature of the assay: Binding affinity for [3H]DA (Dopamine transporter) uptake by striated synaptosomes. It counts as subcellular, Brain. The gist of the method:
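Striatal synaptosomes in Krebs-Ringer-HEPES (125 mM NaCl, 4.8 mM KCl, 1.2 mM MgSO4, 25 mM HEPES, pH 7.4). After 30 min drug preincubation, [3H]DA was added at about 5 nM. Uptake lasted 5 min and ended by rapid filtration. […] Ki was derived by Cheng–Prusoff with Kd 57 nM. Values are the mean of 2–3 experiments.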

The target of assay [2] is T1, Sodium-dependent dopamine transporter. Put plainly: Inhibitory activity determined for [3H]DA (Dopamine transporter) uptake by striated synaptosomes. It counts as subcellular, Brain.
For assay [3] the target is unchanged. Nature of the assay: (§1) Inhibitory activity on dopamine transporters of rat striated membranes using [3H]- mazindol. The gist of the method: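 Striatal membrane homogenate was added to tubes holding drug and about 4 nM [3H]mazindol in Krebs-Ringer-HEPES (pH 7.4). Incubation was 1 h at 4 °C, followed by filtration.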
In assay [4] the target is T2, Sodium-dependent serotonin transporter (Rattus norvegicus, UniProt P31652). Nature of the assay: Inhibitory activity against Serotonin transporter was determined for [3H]5-HT (serotonin) uptake by striated synaptosomes. It counts as subcellular, Brain.
Assay [5] concerns the target T2, Sodium-dependent serotonin transporter. Nature of the assay: Binding affinity for Serotonin transporter was determined by [3H]5-HT (serotonin) uptake by striated synaptosomes. It counts as subcellular, Brain.
Assay [6] concerns the target Monoamine transporters; serotonin & dopamine (Rattus norvegicus) (UniProt P31652+P23977). Put plainly: Ratio of Ki value for 5-HT to that of DA. It counts as protein assay.
Assay [7] addresses T1, Sodium-dependent dopamine transporter. Put plainly: Binding affinity of compound on dopamine transporters of rat striated membranes using [3H]- mazindol. It is filed as cell membranes, Membrane. The gist of the method: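 Striatal membrane homogenate was added to tubes holding drug and about 4 nM [3H]mazindol in Krebs-Ringer-HEPES (pH 7.4). Incubation was 1 h at 4 °C, followed by filtration. […] Values are the mean of 2–3 experiments.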

The target is the same in assay [8]. The assay is described as §1. This is another data set of the same source.
Assay [9] has the same target. Nature of the assay: Inhibitory activity on dopamine transporter of rat striated membranes using [3H]- mazindol.

Chain of Monoamine transporters; serotonin & dopamine (Rattus norvegicus) (P23977 whole entry, looked up): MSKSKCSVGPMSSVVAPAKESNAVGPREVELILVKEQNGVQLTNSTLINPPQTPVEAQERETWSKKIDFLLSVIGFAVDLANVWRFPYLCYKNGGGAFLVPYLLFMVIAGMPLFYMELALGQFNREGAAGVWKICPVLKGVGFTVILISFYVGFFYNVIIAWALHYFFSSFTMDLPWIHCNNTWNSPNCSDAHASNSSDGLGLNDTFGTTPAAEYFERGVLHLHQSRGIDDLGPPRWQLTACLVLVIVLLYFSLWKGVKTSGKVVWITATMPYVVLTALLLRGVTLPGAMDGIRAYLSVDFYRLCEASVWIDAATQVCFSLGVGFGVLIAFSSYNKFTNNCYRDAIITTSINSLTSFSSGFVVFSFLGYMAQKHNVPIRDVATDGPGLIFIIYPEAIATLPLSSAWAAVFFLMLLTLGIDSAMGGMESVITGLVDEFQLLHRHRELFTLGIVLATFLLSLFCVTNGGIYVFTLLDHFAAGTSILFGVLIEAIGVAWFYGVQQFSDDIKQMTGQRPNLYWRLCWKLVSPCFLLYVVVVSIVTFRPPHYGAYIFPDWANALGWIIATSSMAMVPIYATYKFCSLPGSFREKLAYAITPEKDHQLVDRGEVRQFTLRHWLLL
Chain of Monoamine transporters; serotonin & dopamine (Rattus norvegicus) (P31652 whole entry, looked up): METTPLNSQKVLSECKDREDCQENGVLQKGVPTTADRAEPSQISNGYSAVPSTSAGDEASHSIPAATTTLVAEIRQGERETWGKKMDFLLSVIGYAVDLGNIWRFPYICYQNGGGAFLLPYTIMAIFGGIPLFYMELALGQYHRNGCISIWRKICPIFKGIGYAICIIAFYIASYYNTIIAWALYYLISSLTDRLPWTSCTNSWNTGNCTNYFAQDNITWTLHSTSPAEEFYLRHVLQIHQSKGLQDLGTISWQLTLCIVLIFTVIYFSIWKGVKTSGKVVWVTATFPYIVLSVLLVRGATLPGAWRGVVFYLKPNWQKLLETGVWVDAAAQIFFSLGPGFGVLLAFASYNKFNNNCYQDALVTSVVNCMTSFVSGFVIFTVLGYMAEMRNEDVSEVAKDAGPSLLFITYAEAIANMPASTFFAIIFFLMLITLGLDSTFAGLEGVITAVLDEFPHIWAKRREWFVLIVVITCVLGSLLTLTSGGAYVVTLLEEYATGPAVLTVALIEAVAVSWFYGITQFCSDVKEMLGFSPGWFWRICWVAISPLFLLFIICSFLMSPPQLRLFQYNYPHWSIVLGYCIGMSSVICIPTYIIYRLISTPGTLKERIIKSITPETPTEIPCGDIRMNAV
T1 sequence (P23977 whole entry): as the sequence (P23977 whole entry, looked up) above
T2 sequence (P31652 whole entry): as the sequence (P31652 whole entry, looked up) above

Consider `CCC[C@H]1C2CC[C@H](C[C@H]1c1ccc(F)cc1)N2C`, for which the inhibition constant (Ki) in assay [1] turned out to be 0.0121 µM; in assay [5], 0.0996 µM; in [7], 0.0211 µM. Moreover, the half-maximal inhibitory concentration (IC50) in assay [2] turned out to be 0.0131 µM; in assay [3], 0.0371 µM; in [4], 0.109 µM. In addition, in [6], the Uptake ratio was 8.2.
Take `Cc1ccc([C@@H]2C[C@H]3CCC([C@@H]2c2ccccc2)N3C)cc1`: the Ki in assay [1] was determined as 0.00416 µM; in [5], 0.287 µM; in [7] it was 0.00287 µM. The results for the IC50 in [2], in assay [3] and in assay [4] were 0.00448 µM, 0.00555 µM and 0.314 µM, respectively. The Uptake ratio in assay [6] stood at 68.9.
As to `CN1C2CC[C@@H]1CC(c1ccccc1)[C@@H]2c1ccccc1` (mixture of isomers), the IC50 in assay [8] was found to be 0.028 µM.
On to `CCC[C@H]1C2CC[C@H](C[C@H]1c1ccc(C)cc1)N2C`, for which the Ki in [1] was determined as 0.0118 µM; in assay [5], 0.0501 µM; in assay [7], 0.00891 µM. In addition, the IC50 turned out to be 0.0128 µM in assay [2], 0.0182 µM in assay [3] and 0.0548 µM in assay [4]. Besides, in assay [6], the Uptake ratio was 4.25.
In the case of `CN1C2CC[C@@H]1C[C@@H](c1ccccc1)[C@H]2c1ccccc1`, the Ki worked out at 0.0117 µM in assay [1], 0.753 µM in assay [5] and 0.0138 µM in assay [7]. Further, the IC50 is 0.0126 µM in assay [2], 0.0266 µM in assay [3] and 0.823 µM in assay [4]. For the same molecule, the Uptake ratio in assay [6] turned out to be 64.3.
Regarding `CCC[C@H]1C(c2ccc(F)cc2)C[C@H]2CCC1N2C` (stereo not given in full), the Ki was 0.00199 µM in assay [1], 0.0217 µM in assay [5] and 0.00528 µM in [7]. Moreover, the IC50 in [2] was found to be 0.00216 µM; in assay [3], 0.01 µM; in assay [4], 0.0237 µM. Further, in assay [6], the Uptake ratio came to 10.9.
Turning to `Cc1ccc(C2C[C@H]3CCC([C@H]2c2ccccc2)N3C)cc1` (stereo not given in full), the Ki turned out to be 0.00287 µM in assay [1], 0.0738 µM in assay [5] and 0.00258 µM in assay [7]. The IC50 in assay [2] worked out at 0.00309 µM; in assay [3] it was 0.00498 µM; in [4], 0.0808 µM. In [6], the Uptake ratio worked out at 25.7.
Regarding `CN1C2CC[C@@H]1C[C@@H](c1ccc(F)cc1)[C@H]2c1ccccc1`, the results for the inhibitory constant (Ki) in [1], in [5] and in assay [7] were 0.00458 µM, 0.122 µM and 0.006 µM, respectively. In addition, the IC50 in [2] stood at 0.00495 µM; in [3], 0.0114 µM; in [4], 0.134 µM. The Uptake ratio in assay [6] is 26.6.
As to `CCC[C@H]1C(c2ccc(C)cc2)C[C@H]2CCC1N2C` (stereo not given in full), the Ki in assay [1] turned out to be 0.0011 µM; in assay [5], 0.0103 µM; in assay [7], 0.00157 µM. For the same molecule, the IC50 in assay [2] came out at 0.00119 µM; in assay [3] it was 0.00297 µM; in assay [4], 0.0113 µM. Besides, the Uptake ratio in assay [6] stood at 9.35.
Regarding `CCCC[C@H]1C(c2ccc(C)cc2)C[C@H]2CCC1N2C` (stereo not given in full), the Ki worked out at 0.00131 µM in [1], 0.0151 µM in assay [5] and 0.00182 µM in assay [7]. The IC50 in assay [2] came to 0.00142 µM; in [3], 0.00343 µM; in assay [4], 0.0165 µM. The Uptake ratio in assay [6] was 11.5.
As to `COC(=O)[C@@H]1C2CC[C@H](C[C@@H]1c1ccc(C)cc1)N2C`, the Ki stood at 0.00692 µM in assay [1] and 0.00576 µM in [7]. The IC50 in [2] was determined as 0.00747 µM; in assay [9] it was 0.0105 µM.
Consider `COC(=O)[C@H]1C(c2ccccc2)C[C@H]2CCC1N2C` (stereo not given in full), for which the Ki in [1] is 0.0537 µM; in [7] it was 0.0894 µM. Also, the IC50 in [2] is 0.0579 µM; in assay [3], 0.163 µM.
For `CCCC[C@H]1C2CC[C@H](C[C@H]1c1ccc(C)cc1)N2C`, the Ki is 0.0101 µM in [1], 0.051 µM in assay [5] and 0.0114 µM in assay [7]. The IC50 in assay [2] worked out at 0.0109 µM; in [3], 0.0216 µM; in assay [4] it was 0.0558 µM. Moreover, the Uptake ratio in [6] stood at 5.1.
Take `CCC[C@H]1C(c2ccccc2)C[C@H]2CCC1N2C` (stereo not given in full): the Ki worked out at 0.00689 µM in assay [1], 0.0868 µM in [5] and 0.0122 µM in assay [7]. The IC50 is 0.00746 µM in [2], 0.0231 µM in assay [3] and 0.0954 µM in assay [4]. Also, the Uptake ratio in [6] is 12.6.
As to `CN1C2CC[C@@H]1CC(c1ccccc1)[C@@H]2c1ccccc1` (stereo not given in full) [listing 1 of 2 here], the Ki worked out at 0.0289 µM in assay [1], 1.1 µM in [5] and 0.0499 µM in assay [7]. For the same molecule, the IC50 in [2] is 0.0311 µM; in [3], 0.0965 µM; in [4] it was 1.2 µM.
For `CN1C2CC[C@@H]1CC(c1ccccc1)[C@@H]2c1ccccc1` (stereo not given in full) [listing 2 of 2 here], in assay [6], the Uptake ratio came out at 38.1.
In the case of `CCC[C@H]1C2CC[C@H](C[C@H]1c1ccccc1)N2C`, the Ki in assay [1] stood at 0.0302 µM; in [5], 0.389 µM; in assay [7], 0.0749 µM. The IC50 worked out at 0.0326 µM in assay [2], 0.141 µM in assay [3] and 0.427 µM in [4]. Moreover, the Uptake ratio in [6] turned out to be 12.9.

Source of the values: ChEMBL document CHEMBL1131420 (J Med Chem, 1998).
